From ChEMBL document CHEMBL4229565 (J Med Chem, 2018)

Legend:
[1] = Inhibition of Trypanosoma brucei NMT using [3H]-myristoyl-coA/biotinylated CAP5.5 as substrate after 50 mins by scintillation proximity assay
Procedure, shortened: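 TbNMT scintillation proximity assay at 22–23 °C, with test compound dilutions added in DMSO. Reaction: 30 mM Tris pH 7.4, 0.5 mM EDTA, 0.5 mM EGTA, 1.25 mM DTT, 0.1% Triton X-100, 0.125 μM [3H]myristoyl-coA, 0.5 μM biotinylated CAP5.5 peptide, 5 nM enzyme. Enzyme added first, then substrate mix to start; stopped after 50 min with phosphoric acid pH 4.0/MgCl2/SPA beads; scintillation counting.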

[2] = Intrinsic clearance in CD1 mouse liver microsomes at 1 uM measured up to 30 mins by UPLC-MS/MS method; type: ADME, microsome; conditions: 0.5 h
[3] = tested on: Trypanosoma brucei brucei; assay: Antitrypanosomal activity against bloodstream form of Trypanosoma brucei brucei s427 after 69 hrs by resazurin-based […] analysis; type: functional, organism-based; conditions: s427, 69 h
Procedure, shortened: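 Bloodstream T. b. brucei s427 was grown in modified HMI9 (56 μM 1-thioglycerol in place of 2-mercaptoethanol) and counted by hemocytometer. Cells (10^4/ml) were added to compound in DMSO and incubated 69 h at 37 °C, 5% CO2. Resazurin (50 μM final) was then added for 4 h more. Fluorescence read at ex 528/em 590 nm.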

[4] = tested on: human NMT1 versus Trypanosoma brucei NMT; assay: Selectivity ratio of IC50 for human NMT1 to IC50 for Trypanosoma brucei NMT; type: toxicity; conditions: read-out: Ratio IC50
Procedure, shortened: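 Both enzymes assayed by SPA in the same buffer: 0.125 μM [3H]myristoyl-coA, 0.5 μM biotinylated CAP5.5 peptide, 5 nM NMT, 22–23 °C. Reactions stopped at 15 min for HsNMT1 and 50 min for TbNMT. The ratio is HsNMT IC50 divided by TbNMT IC50.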

[5] = molecular target: T1, Glycylpeptide N-tetradecanoyltransferase 1 (Homo sapiens, UniProt P30419); assay: Inhibition of human NMT1 using [3H]-myristoyl-coA/biotinylated CAP5.5 as substrate after 15 mins by scintillation proximity assay
T1 sequence (P30419 whole entry): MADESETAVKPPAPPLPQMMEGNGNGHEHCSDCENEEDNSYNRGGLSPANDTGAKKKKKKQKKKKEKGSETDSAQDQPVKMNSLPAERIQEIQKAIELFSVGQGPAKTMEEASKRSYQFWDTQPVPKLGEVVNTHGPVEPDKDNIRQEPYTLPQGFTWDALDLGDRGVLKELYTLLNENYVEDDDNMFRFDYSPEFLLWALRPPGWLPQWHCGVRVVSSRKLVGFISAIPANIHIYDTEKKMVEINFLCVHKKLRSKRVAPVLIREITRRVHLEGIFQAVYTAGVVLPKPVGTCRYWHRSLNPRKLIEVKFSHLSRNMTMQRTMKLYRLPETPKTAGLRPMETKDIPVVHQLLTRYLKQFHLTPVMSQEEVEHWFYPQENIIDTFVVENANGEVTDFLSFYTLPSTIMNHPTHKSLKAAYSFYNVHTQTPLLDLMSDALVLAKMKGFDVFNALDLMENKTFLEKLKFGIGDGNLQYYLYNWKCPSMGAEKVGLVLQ

human NMT = assay: Therapeutic index, ratio of IC50 for human NMT to EC50 for bloodstream form of Trypanosoma brucei brucei s427; type: toxicity; conditions: read-out: Ratio IC50/EC50

| Compound | IC50 [1] | CLH [2] | EC50 [3] | selectivity ratio [4] | IC50 [5] | selectivity ratio (human NMT) |
| --- | --- | --- | --- | --- | --- | --- |
| CC(C)Cc1ccc2nn(C)cc2c1NS(=O)(=O)c1ccc(CCCOC[C@H]2CN(C)CCO2)cc1 | < 5 nM | 22 mL/min/g | 9 nM | – | – | – |
| O=S(=O)(Nc1c(C2CCCC2)ccc2ncccc12)c1ccc(Br)cc1 | 3200 nM | > 50 mL/min/g | > 50000 nM | – | – | – |
| Cn1cc2c(NS(=O)(=O)c3ccc(Br)cc3)c(C3CCCC3)ccc2n1 | 26000 nM | – | > 50000 nM | > 3.8 | > 100000 nM | – |
| COC(=O)c1ccc(N2CCCC2)c(NS(=O)(=O)c2ccc(OC)cc2)c1 | 700 nM | – | 15000 nM | > 100 | > 100000 nM | > 6.7 |
| COC(=O)c1ccc(N2CCCC2)c(NS(=O)(=O)c2ccc(Br)cc2)c1 | 800 nM | – | 21000 nM | > 100 | > 100000 nM | > 4.8 |
| CN1CCC(CCCCc2ccc(S(=O)(=O)Nc3c(N4CCCC4)ccc4ncccc34)cc2)CC1 | 11 nM | – | 76 nM | 110 | 1200 nM | 16 |
| CC(C)Cc1ccc2ncccc2c1NS(=O)(=O)c1ccc(CCCCN2CCN3CCC[C@@H]3C2)cc1 | 12 nM | 8.9 mL/min/g | 250 nM | – | – | – |
| CC(C)Cc1ccc2ncccc2c1NS(=O)(=O)c1ccc(CCCN2CCN(C)CC2)cc1 | 7 nM | 2.3 mL/min/g | 84 nM | – | – | – |
| Cn1cc2c(NS(=O)(=O)c3ccc(Br)cc3)cccc2n1 | 27000 nM | 6.3 mL/min/g | > 50000 nM | > 3.7 | > 100000 nM | – |
| CC(C)Cc1ccc2nn(C)cc2c1NS(=O)(=O)c1ccc(CCCCN2CCCN(C)CC2)cc1 | < 5 nM | 4 mL/min/g | 35 nM | – | – | – |
| CC(C)Cc1ccc2ncccc2c1NS(=O)(=O)c1ccc(CCCCC2CCNCC2)cc1 | < 5 nM | 1.5 mL/min/g | 21 nM | – | – | – |
| O=S(=O)(Nc1cc(-c2cccnc2)ccc1N1CCCC1)c1ccc(Br)cc1 | 39000 nM | – | – | – | – | – |
| CC(C)Cc1ccc2nn(C)cc2c1NS(=O)(=O)c1ccc(CCCOC[C@@H]2COCCN2C)cc1 | 9 nM | – | 76 nM | – | – | – |
| CC(C)Cc1ccc2ncccc2c1NS(=O)(=O)c1ccc(CCCOC[C@@H]2CNCCO2)cc1 | < 5 nM | – | 39 nM | – | – | – |
| O=S(=O)(Nc1c(N2CCCCCC2)ccc2ncccc12)c1ccc(Br)cc1 | 690 nM | > 50 mL/min/g | 18000 nM | – | – | – |
| CC(C)Cc1ccc2ncccc2c1NS(=O)(=O)c1ccc(CCCO[C@H]2C[C@H]3CC[C@@H](C2)N3C)cc1 | < 5 nM | 2.3 mL/min/g | 9 nM | – | – | – |
| Cc1ccc2ncccc2c1NS(=O)(=O)c1ccc(Br)cc1 | 33000 nM | 3.6 mL/min/g | – | > 3 | > 100000 nM | – |
| CC(C)Cc1ccc2ncccc2c1NS(=O)(=O)c1ccc(CCCC2CCN(C)CC2)cc1 | < 5 nM | 2.6 mL/min/g | 9 nM | – | – | – |
| CC(C)Cc1ccc2nn(C)cc2c1NS(=O)(=O)c1ccc(Br)cc1 | 1100 nM | – | > 50000 nM | > 91 | > 100000 nM | – |
| CC(C)Cc1ccc2ncccc2c1NS(=O)(=O)c1ccc(CCCCC2CCN(C)CC2)cc1 | < 5 nM | 6.2 mL/min/g | 19 nM | – | – | – |
| COc1ccc(S(=O)(=O)Nc2cc(C(=O)O)ccc2N2CCCCCC2)cc1 | > 100000 nM | – | – | – | – | – |

| Compound | IC50 [1] | CLH [2] | EC50 [3] | selectivity ratio [4] | IC50 [5] | selectivity ratio (human NMT) |
| --- | --- | --- | --- | --- | --- | --- |
| O=S(=O)(Nc1ccc2scnc2c1)c1ccc(Br)cc1 | 24000 nM | – | – | – | – | – |
| CC(C)Cc1ccc2ncccc2c1NS(=O)(=O)c1ccc(CCCCN2CCNCC2)cc1 | 10 nM | 1.3 mL/min/g | 180 nM | – | – | – |
| CC(C)Cc1ccc2nn(C)cc2c1NS(=O)(=O)c1ccc(CCCN2CCCN(C)CC2)cc1 | 5 nM | – | 16 nM | – | – | – |
| O=C1OCc2c1ccc(N1CCCC1)c2NS(=O)(=O)c1ccc(Br)cc1 | > 100000 nM | – | – | – | – | – |
| COC(=O)c1ccc(N2CCCCC2)c(NS(=O)(=O)c2ccc(Br)cc2)c1 | > 100000 nM | – | – | – | – | – |
| CC(C)Cc1ccc2nn(C)cc2c1NS(=O)(=O)c1ccc(CCCOC[C@@H]2CN(C)CCO2)cc1 | < 5 nM | 24 mL/min/g | 26 nM | – | – | – |
| CC(C)Cc1ccc2nn(C)cc2c1NS(=O)(=O)c1ccc(CCCOC[C@H]2CCCN2C)cc1 | < 5 nM | – | 20 nM | – | – | – |
| Cn1cc2c(NS(=O)(=O)c3ccc(Br)cc3)c(CC3CCCCC3)ccc2n1 | 1700 nM | – | > 50000 nM | > 59 | > 100000 nM | – |
| O=S(=O)(Nc1cccc2ncccc12)c1ccc(Br)cc1 | 87000 to 90000 nM | – | > 50000 nM | > 1.1 | > 100000 nM | – |
| CC(C)Cc1ccc2nn(C)cc2c1NS(=O)(=O)c1ccc(CCCCN2CCN3CCC[C@@H]3C2)cc1 | 14 nM | 3.7 mL/min/g | 140 nM | – | – | – |
| CC(C)Cc1ccc2ncccc2c1NS(=O)(=O)c1ccc(Br)cc1 | 1700 nM | > 50 mL/min/g | > 50000 nM | > 59 | > 100000 nM | – |
| CC(C)Cc1ccc2nn(C)cc2c1NS(=O)(=O)c1ccc(CCCC2CCN(C)CC2)cc1 | < 5 nM | 1.2 mL/min/g | 5 nM | – | – | – |
| O=S(=O)(Nc1c(-c2ccccc2)ccc2ncccc12)c1ccc(Br)cc1 | > 100000 nM | – | 50000 nM | – | > 100000 nM | – |
| COC(=O)c1cccc(NS(=O)(=O)c2ccc(Br)cc2)c1 | > 100000 nM | – | – | – | – | – |
| CC(C)Cc1ccc2ncccc2c1NS(=O)(=O)c1ccc(CCCOC[C@@H]2CN(C)CCO2)cc1 | < 5 nM | – | 33 nM | – | – | – |
| CC(C)Cc1ccc2ncccc2c1NS(=O)(=O)c1ccc(CCCCN2C[C@@H](C)N[C@@H](C)C2)cc1 | 16 nM | – | 350 nM | – | – | – |
| CC(C)Cc1ccc2ncccc2c1NS(=O)(=O)c1ccc(CCCO[C@@H]2CCCN(C)C2)cc1 | < 5 nM | – | 39 nM | – | – | – |
| CCC(CC)c1ccc2ncccc2c1NS(=O)(=O)c1ccc(Br)cc1 | 5700 nM | – | > 50000 nM | > 17 | > 100000 nM | – |
| CC(C)Cc1ccc2ncccc2c1NS(=O)(=O)c1ccc(CCCN2CCCN(C)CC2)cc1 | < 5 nM | 3.7 mL/min/g | 18 nM | – | – | – |
| O=S(=O)(Nc1c(Cc2ccccc2)ccc2ncccc12)c1ccc(Br)cc1 | 6200 nM | 23 mL/min/g | > 50000 nM | > 16 | > 100000 nM | – |
